From article PMC9055608 (RSC Advances, 2020)

Assays:
[1] = system: MCF-7; assay: MTT cell proliferation assay, MCF-7; type: cell-based, human; conditions: MCF-7, breast; MTT, 72 h
Summary of the method: (§1)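 ATCC lines grown in DMEM or RPMI-1640 with 10% heat-inactivated FBS and 1% penicillin/streptomycin at 37 °C, 5% CO2. Log-phase cells seeded at about 4000–5000/well and left to adhere 24 h. Sextuplicate wells, 72 h. MTT for 4 h, then DMSO and absorbance. IC50 taken from dose–response curves.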

[2] = system: MDA-MB453; assay: MTT cell proliferation assay, MDA-MB453; type: cell-based, human; conditions: MDA-MB453, breast; MTT, 72 h
Summary of the method: as §1

[3] = system: SKOV3; assay: MTT cell proliferation assay, SKOV3; type: cell-based, human; conditions: SKOV3, ovary; MTT, 72 h
Summary of the method: as §1

[4] = cisplatin; cited from earlier work
[5] = system: MDA-MB231; assay: MTT cell proliferation assay, MDA-MB231; type: cell-based, human; conditions: MDA-MB231, breast; MTT, 72 h
Summary of the method: as §1

[6] = system: HT-29; assay: MTT cell proliferation assay, HT-29; type: cell-based, human; conditions: HT-29, colon; MTT, 72 h
Summary of the method: as §1

[7] = system: DU-145; assay: MTT cell proliferation assay, DU-145; type: cell-based, human; conditions: DU-145, prostate; MTT, 72 h
Summary of the method: as §1

[8] = system: MCF-7 xenograft tumour; assay: Drug efficacy in vivo, MCF-7 breast cancer model; parameters: species or system nude mice; conditions: positive control
[9] = system: N87; assay: MTT cell proliferation assay, N87; type: cell-based, human; conditions: N87, stomach; MTT, 72 h
Summary of the method: as §1

[10] = system: SKMEL-28; assay: MTT cell proliferation assay, SKMEL-28; type: cell-based, human; conditions: SKMEL-28, skin; MTT, 72 h
Summary of the method: as §1

[11] = system: A-549; assay: MTT cell proliferation assay, A-549; type: cell-based, human; conditions: A-549, lung; MTT, 72 h
Summary of the method: as §1

[12] = system: MCF-7 xenograft tumour; assay: Pathological tissue sections; type: in vivo, nude mice; conditions: positive control group, cisplatin 5 mg kg^−1
Summary of the method: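 Tumour-bearing nude mice were anaesthetised and killed after the 9-day dosing. Heart, liver, spleen, lung, kidney, brain and tumour were fixed in 10% formalin, embedded in paraffin, cut into 4 μm sections and stained with haematoxylin–eosin.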

[13] = system: SKBR3; assay: MTT cell proliferation assay, SKBR3; type: cell-based, human; conditions: SKBR3, breast; MTT, 72 h
Summary of the method: as §1

[14] = Mouse weight during in vivo efficacy study; parameters: species or system nude mice; conditions: during the nine days of treatment
[15] = system: Calu-3; assay: MTT cell proliferation assay, Calu-3; type: cell-based, human; conditions: Calu-3, lung; MTT, 72 h
Summary of the method: as §1

[16] = system: A375; assay: MTT cell proliferation assay, A375; type: cell-based, human; conditions: A375, melanoma; MTT, 72 h
Summary of the method: as §1

`N.N.[Cl][Pt][Cl]` [Cisplatin, cis-platinum, reference compound] showed an IC50 [1] of 11.2 ± 0.6 µM, an IC50 [2] of 15.4 ± 0.83 µM and an IC50 [3] of 4.15 ± 0.3 µM. For the same molecule, the AUC0→t [4] was 36 000 μg L^−1 h, the CL [4] was 0.23 L·kg/h and the IC50 [5] was 12.8 ± 0.58 µM. The IC50 [6] was 4.71 ± 0.17 µM, the IC50 [7] was 2.82 ± 0.14 µM and the “Tumour weight (mean)” value ([8]; group E, cisplatin 5 mg kg^−1 tail vein for 9 days) was 299.53 ± 109.60. For the same molecule, the “Inhibition rate (IR) determined as tumour weight” value ([8]; cisplatin 5 mg kg^−1 for 9 days) was 64.10%, the IC50 [9] was 8.35 ± 0.3 µM and the IC50 [10] was 12.9 ± 0.96 µM. For the same molecule, the IC50 [11] was 3.03 ± 0.24 µM, the tumour histopathology [12] was “a large amount of tumour cell necrosis with nucleolysis” and the IC50 [13] was 3.04 ± 0.17 µM. The “mouse weight course (in words)” value [14] was “obvious weight loss”, the IC50 [15] was 7.39 ± 0.25 µM and the IC50 [16] was 5.28 ± 0.18 µM.
